The compounds below were run against T1, Transient receptor potential cation channel subfamily V member 1 (Homo sapiens, UniProt Q8NER1) (assay: Antagonist activity at capsaicin-induced human recombinant TRPV1 expressed in CHO-K1 cells co-expressing aequorin incubated for 2.5 mins in presence of ATP followed by capsaicin addition by luminescence assay).
Type: cell-based
How it was run: (§1)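 Aequorin cells expressing recombinant human TRPV1 were loaded with coelenterazine for 4 h in the dark. Assay buffer was DMEM-F12 with 15 mM HEPES (pH 7.0) and 0.1% BSA. Cells were added to compound and incubated 2.5 min, then challenged with capsaicin or with HCl at pH 5.0, and luminescence was read at once. Digitonin (100 µM) and ATP (50 µM) served as reference blanks. Mean ± SEM of at least three experiments.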

T1 sequence (Q8NER1 whole entry): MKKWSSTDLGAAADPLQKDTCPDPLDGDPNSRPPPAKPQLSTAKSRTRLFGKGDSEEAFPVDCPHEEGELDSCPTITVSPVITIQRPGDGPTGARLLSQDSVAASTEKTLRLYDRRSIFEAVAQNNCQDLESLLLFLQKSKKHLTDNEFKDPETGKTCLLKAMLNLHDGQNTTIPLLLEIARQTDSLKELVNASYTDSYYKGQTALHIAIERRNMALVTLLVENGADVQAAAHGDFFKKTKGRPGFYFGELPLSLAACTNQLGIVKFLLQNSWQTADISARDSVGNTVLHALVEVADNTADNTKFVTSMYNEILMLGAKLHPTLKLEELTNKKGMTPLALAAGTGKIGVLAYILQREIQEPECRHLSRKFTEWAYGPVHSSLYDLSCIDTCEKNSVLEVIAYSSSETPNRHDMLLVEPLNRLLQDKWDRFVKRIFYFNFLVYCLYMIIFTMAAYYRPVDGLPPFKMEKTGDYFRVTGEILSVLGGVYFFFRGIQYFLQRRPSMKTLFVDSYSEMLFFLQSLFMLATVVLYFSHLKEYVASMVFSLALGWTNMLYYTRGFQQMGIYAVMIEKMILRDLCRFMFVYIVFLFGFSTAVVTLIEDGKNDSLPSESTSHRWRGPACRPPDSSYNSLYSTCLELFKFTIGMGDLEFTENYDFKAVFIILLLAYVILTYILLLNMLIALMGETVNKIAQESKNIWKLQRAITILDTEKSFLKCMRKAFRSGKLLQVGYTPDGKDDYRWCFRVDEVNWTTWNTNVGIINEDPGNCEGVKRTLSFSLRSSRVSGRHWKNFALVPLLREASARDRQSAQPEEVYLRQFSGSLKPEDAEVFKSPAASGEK

Row | Structure (SMILES) | IC50 [µM]
1 | Fc1ccc(-n2cc(CN3CCc4c([nH]c5ccccc45)C3)nn2)cc1 | 0.494
2 | COc1ccccc1-n1cc(CN2CCc3c([nH]c4ccccc34)C2)nn1 | 1.88
3 | CC(C)c1ccccc1-n1cc(CN2CCc3c([nH]c4ccccc34)C2)nn1 | 2.53
4 | Clc1cccc(-n2cc(CN3CCc4c([nH]c5ccccc45)C3)nn2)c1 | 0.416
5 | COc1ccc(-n2cc(CN3CCc4c([nH]c5ccccc45)C3)nn2)cc1 | 1.2
6 | Clc1ccccc1-n1cc(CN2CCc3c([nH]c4ccccc34)C2)nn1 | 0.243
7 | c1ccc(-n2cc(CN3CCc4c([nH]c5ccccc45)C3)nn2)cc1 | 0.314
8 | Cc1ccc(C)c(-n2cc(CN3CCc4c([nH]c5ccccc45)C3)nn2)c1 | 1.54
9 | CC(C)(C)c1ccc(-n2cc(CN3CCc4c([nH]c5ccccc45)C3)nn2)cc1 | 1.22
10 | c1cc(-n2cc(CN3CCc4c([nH]c5ccccc45)C3)nn2)c2ccncc2c1 | 2.16

These compounds were tested against T1, Transient receptor potential cation channel subfamily V member 1 (assay: Antagonist activity at low pH-induced human recombinant TRPV1 expressed in CHO-K1 cells co-expressing aequorin at 50 uM incubated for 2.5 mins in presence of ATP followed by hydrochloride addition at pH 5 by luminescence assay relative to control).
Type: cell-based
How it was run: as §1

Row | Structure (SMILES) | inhibition [%]
11 | Fc1ccc(-n2cc(CN3CCc4c([nH]c5ccccc45)C3)nn2)cc1 | 74
12 | COc1ccccc1-n1cc(CN2CCc3c([nH]c4ccccc34)C2)nn1 | 64
13 | CC(C)c1ccccc1-n1cc(CN2CCc3c([nH]c4ccccc34)C2)nn1 | 67
14 | Clc1cccc(-n2cc(CN3CCc4c([nH]c5ccccc45)C3)nn2)c1 | 71
15 | COc1ccc(-n2cc(CN3CCc4c([nH]c5ccccc45)C3)nn2)cc1 | 55
16 | Clc1ccccc1-n1cc(CN2CCc3c([nH]c4ccccc34)C2)nn1 | 64
17 | c1ccc(-n2cc(CN3CCc4c([nH]c5ccccc45)C3)nn2)cc1 | 68
18 | Cc1ccc(C)c(-n2cc(CN3CCc4c([nH]c5ccccc45)C3)nn2)c1 | 67
19 | CC(C)(C)c1ccc(-n2cc(CN3CCc4c([nH]c5ccccc45)C3)nn2)cc1 | 61
20 | c1cc(-n2cc(CN3CCc4c([nH]c5ccccc45)C3)nn2)c2ccncc2c1 | 59
